# Data reported in ChEMBL document CHEMBL4673301, “Design, synthesis, and anti-proliferative evaluation of new quinazolin-4(3H)-ones as potential VEGFR-2 inhibitors” (Bioorg Med Chem, 2021).
# Tested on: MCF7
# Assay: Potency index, ratio of IC50 of sorafenib to IC50 of compound for antiproliferative activity against human MCF7 cells assessed as reduction in cell viability incubated for 24 hrs by MTT assay
# Assay type: functional
# Details: not given
row,Structure (SMILES),Ratio IC50
1,C/C(=N\NC(=O)c1cc([N+](=O)[O-])ccc1Cl)c1ccc(NC(=O)CSc2nc3ccccc3c(=O)n2-c2ccc(C)cc2)cc1,1.84

# Tested on: HepG2
# Assay: Potency index, ratio of IC50 of sorafenib to IC50 of compound for antiproliferative activity against human HepG2 cells assessed as reduction in cell viability incubated for 24 hrs by MTT assay
# Assay type: functional
# Details: not given
row,Structure (SMILES),Ratio IC50
1,C/C(=N\NC(=O)c1cc([N+](=O)[O-])ccc1Cl)c1ccc(NC(=O)CSc2nc3ccccc3c(=O)n2-c2ccc(C)cc2)cc1,3.88

# Tested on: HCT-116
# Assay: Potency index, ratio of IC50 of doxorubicin to IC50 of compound for antiproliferative activity against human HCT-116 cells assessed as reduction in cell viability incubated for 24 hrs by MTT assay
# Assay type: functional
# Details: not given
row,Structure (SMILES),Ratio IC50
1,C/C(=N\NC(=O)c1cc([N+](=O)[O-])ccc1Cl)c1ccc(NC(=O)CSc2nc3ccccc3c(=O)n2-c2ccc(C)cc2)cc1,5.73

# Tested on: MCF7
# Assay: Antiproliferative activity against human MCF7 cells assessed as reduction in cell viability incubated for 24 hrs by MTT assay
# Assay type: functional, cell-based
# Details: MCF7, 24 h
# In short: (§1)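 Cells from ATCC grown in RPMI-1640 with 10% FBS, penicillin 100 unit/ml and streptomycin 100 μg/ml at 37 °C, 5% CO2. Seeded at 1.0 x 10^4 cells/well for 48 h, then exposed to a range of compound concentrations for 24 h. MTT (5 mg/ml) added for 4 h, formazan dissolved in DMSO, A570 read. Viability taken as % of untreated. Duplicate wells, at least three independent IC50 determinations.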
row,Structure (SMILES),IC50 [µM]
1,Cc1ccc(-n2c(SCC(=O)Nc3ccc(S(=O)(=O)Nc4ccccn4)cc3)nc3ccccc3c2=O)cc1,30.6
2,Cc1ccc(-n2c(SCC(=O)Nc3ccc(C(=O)NC4CCCCC4)cc3)nc3ccccc3c2=O)cc1,24.9
3,Cc1ccc(-n2c(SCC(=O)Nc3ccc(S(=O)(=O)Nc4nc(C)cc(C)n4)cc3)nc3ccccc3c2=O)cc1,7.1
4,Cc1ccc(-n2c(SCC(=O)Nc3ccc(C(=O)Nc4ccc(Cl)cc4)cc3)nc3ccccc3c2=O)cc1,5.99
5,CCOC(=O)c1ccc(NC(=O)c2ccc(NC(=O)CSc3nc4ccccc4c(=O)n3-c3ccc(C)cc3)cc2)cc1,23.7
6,C/C(=N\NC(=O)c1cccc(Cl)c1)c1ccc(NC(=O)CSc2nc3ccccc3c(=O)n2-c2ccc(C)cc2)cc1,40.9
7,CNC(=O)c1cc(Oc2ccc(NC(=O)Nc3ccc(Cl)c(C(F)(F)F)c3)cc2)ccn1 [SORAFENIB],7.21
8,Cc1ccc(NC(=O)c2ccc(NC(=O)CSc3nc4ccccc4c(=O)n3-c3ccc(C)cc3)cc2)cc1,28.4
9,C/C(=N\NC(=O)c1ccccc1Cl)c1ccc(NC(=O)CSc2nc3ccccc3c(=O)n2-c2ccc(C)cc2)cc1,23
10,CC(=O)c1ccc(NC(=O)CSc2nc3ccccc3c(=O)n2-c2ccc(C)cc2)cc1,13.5
11,C/C(=N\NC(=O)c1cc([N+](=O)[O-])ccc1Cl)c1ccc(NC(=O)CSc2nc3ccccc3c(=O)n2-c2ccc(C)cc2)cc1,3.91
12,Cc1ccc(-n2c(SCC(=O)Nc3ccc(C(=O)NNc4ccccc4)cc3)nc3ccccc3c2=O)cc1,16.1
13,Cc1ccc(-n2c(SCC(=O)Nc3ccc(C(=O)NNC(=O)c4ccccc4O)cc3)nc3ccccc3c2=O)cc1,14.4
14,CC(=O)NS(=O)(=O)c1ccc(NC(=O)CSc2nc3ccccc3c(=O)n2-c2ccc(C)cc2)cc1,6.79
15,C/C(=N\NC(=O)c1ccccc1O)c1ccc(NC(=O)CSc2nc3ccccc3c(=O)n2-c2ccc(C)cc2)cc1,15.4
16,C/C(=N\NC(=O)c1ccc(Cl)cc1)c1ccc(NC(=O)CSc2nc3ccccc3c(=O)n2-c2ccc(C)cc2)cc1,44
17,Cc1ccc(-n2c(SCC(=O)Nc3ccc(C(=O)NCc4ccccc4)cc3)nc3ccccc3c2=O)cc1,18.3
18,Cc1ccc(-n2c(SCC(=O)Nc3ccc(C(=O)Nc4ccccc4)cc3)nc3ccccc3c2=O)cc1,26.9
19,C/C(=N\NC(=O)c1ccccc1)c1ccc(NC(=O)CSc2nc3ccccc3c(=O)n2-c2ccc(C)cc2)cc1,35.9
20,C/C(=N\NC(N)=S)c1ccc(NC(=O)CSc2nc3ccccc3c(=O)n2-c2ccc(C)cc2)cc1,9.89

# Tested on: MCF7
# Assay: Potency index, ratio of IC50 of doxorubicin to IC50 of compound for antiproliferative activity against human MCF7 cells assessed as reduction in cell viability incubated for 24 hrs by MTT assay
# Assay type: functional
# Details: not given
row,Structure (SMILES),Ratio IC50
1,C/C(=N\NC(=O)c1cc([N+](=O)[O-])ccc1Cl)c1ccc(NC(=O)CSc2nc3ccccc3c(=O)n2-c2ccc(C)cc2)cc1,1.96

# Tested on: HepG2
# Assay: Antiproliferative activity against human HepG2 cells assessed as reduction in cell viability incubated for 24 hrs by MTT assay
# Assay type: functional, cell-based
# Details: HepG2, 24 h
# In short: as §1
row,Structure (SMILES),IC50 [µM]
1,Cc1ccc(-n2c(SCC(=O)Nc3ccc(S(=O)(=O)Nc4ccccn4)cc3)nc3ccccc3c2=O)cc1,30
2,Cc1ccc(-n2c(SCC(=O)Nc3ccc(C(=O)NC4CCCCC4)cc3)nc3ccccc3c2=O)cc1,16.5
3,Cc1ccc(-n2c(SCC(=O)Nc3ccc(S(=O)(=O)Nc4nc(C)cc(C)n4)cc3)nc3ccccc3c2=O)cc1,6.76
4,Cc1ccc(-n2c(SCC(=O)Nc3ccc(C(=O)Nc4ccc(Cl)cc4)cc3)nc3ccccc3c2=O)cc1,4.12
5,CCOC(=O)c1ccc(NC(=O)c2ccc(NC(=O)CSc3nc4ccccc4c(=O)n3-c3ccc(C)cc3)cc2)cc1,21.5
6,C/C(=N\NC(=O)c1cccc(Cl)c1)c1ccc(NC(=O)CSc2nc3ccccc3c(=O)n2-c2ccc(C)cc2)cc1,33.8
7,CNC(=O)c1cc(Oc2ccc(NC(=O)Nc3ccc(Cl)c(C(F)(F)F)c3)cc2)ccn1 [SORAFENIB],7.31
8,Cc1ccc(NC(=O)c2ccc(NC(=O)CSc3nc4ccccc4c(=O)n3-c3ccc(C)cc3)cc2)cc1,19
9,C/C(=N\NC(=O)c1ccccc1Cl)c1ccc(NC(=O)CSc2nc3ccccc3c(=O)n2-c2ccc(C)cc2)cc1,22.6
10,CC(=O)c1ccc(NC(=O)CSc2nc3ccccc3c(=O)n2-c2ccc(C)cc2)cc1,12.3
11,C/C(=N\NC(=O)c1cc([N+](=O)[O-])ccc1Cl)c1ccc(NC(=O)CSc2nc3ccccc3c(=O)n2-c2ccc(C)cc2)cc1,1.88
12,Cc1ccc(-n2c(SCC(=O)Nc3ccc(C(=O)NNc4ccccc4)cc3)nc3ccccc3c2=O)cc1,12.1
13,Cc1ccc(-n2c(SCC(=O)Nc3ccc(C(=O)NNC(=O)c4ccccc4O)cc3)nc3ccccc3c2=O)cc1,11.7
14,CC(=O)NS(=O)(=O)c1ccc(NC(=O)CSc2nc3ccccc3c(=O)n2-c2ccc(C)cc2)cc1,4.19
15,C/C(=N\NC(=O)c1ccccc1O)c1ccc(NC(=O)CSc2nc3ccccc3c(=O)n2-c2ccc(C)cc2)cc1,11.9
16,C/C(=N\NC(=O)c1ccc(Cl)cc1)c1ccc(NC(=O)CSc2nc3ccccc3c(=O)n2-c2ccc(C)cc2)cc1,41.6
17,Cc1ccc(-n2c(SCC(=O)Nc3ccc(C(=O)NCc4ccccc4)cc3)nc3ccccc3c2=O)cc1,17.4
18,Cc1ccc(-n2c(SCC(=O)Nc3ccc(C(=O)Nc4ccccc4)cc3)nc3ccccc3c2=O)cc1,21.8
19,C/C(=N\NC(=O)c1ccccc1)c1ccc(NC(=O)CSc2nc3ccccc3c(=O)n2-c2ccc(C)cc2)cc1,30.5
20,C/C(=N\NC(N)=S)c1ccc(NC(=O)CSc2nc3ccccc3c(=O)n2-c2ccc(C)cc2)cc1,8.38

# Tested on: HCT-116
# Assay: Potency index, ratio of IC50 of sorafenib to IC50 of compound for antiproliferative activity against human HCT-116 cells assessed as reduction in cell viability incubated for 24 hrs by MTT assay
# Assay type: functional
# Details: not given
row,Structure (SMILES),Ratio IC50
1,C/C(=N\NC(=O)c1cc([N+](=O)[O-])ccc1Cl)c1ccc(NC(=O)CSc2nc3ccccc3c(=O)n2-c2ccc(C)cc2)cc1,5.59

# Tested on: HCT-116
# Assay: Antiproliferative activity against human HCT-116 cells assessed as reduction in cell viability incubated for 24 hrs by MTT assay
# Assay type: functional, cell-based
# Details: HCT-116, 24 h
# In short: as §1
row,Structure (SMILES),IC50 [µM]
1,Cc1ccc(-n2c(SCC(=O)Nc3ccc(S(=O)(=O)Nc4ccccn4)cc3)nc3ccccc3c2=O)cc1,24.1
2,Cc1ccc(-n2c(SCC(=O)Nc3ccc(C(=O)NC4CCCCC4)cc3)nc3ccccc3c2=O)cc1,14.1
3,Cc1ccc(-n2c(SCC(=O)Nc3ccc(S(=O)(=O)Nc4nc(C)cc(C)n4)cc3)nc3ccccc3c2=O)cc1,5.24
4,Cc1ccc(-n2c(SCC(=O)Nc3ccc(C(=O)Nc4ccc(Cl)cc4)cc3)nc3ccccc3c2=O)cc1,3.67
5,CCOC(=O)c1ccc(NC(=O)c2ccc(NC(=O)CSc3nc4ccccc4c(=O)n3-c3ccc(C)cc3)cc2)cc1,17
6,C/C(=N\NC(=O)c1cccc(Cl)c1)c1ccc(NC(=O)CSc2nc3ccccc3c(=O)n2-c2ccc(C)cc2)cc1,30.4
7,CNC(=O)c1cc(Oc2ccc(NC(=O)Nc3ccc(Cl)c(C(F)(F)F)c3)cc2)ccn1 [SORAFENIB],9.4
8,Cc1ccc(NC(=O)c2ccc(NC(=O)CSc3nc4ccccc4c(=O)n3-c3ccc(C)cc3)cc2)cc1,17.4
9,C/C(=N\NC(=O)c1ccccc1Cl)c1ccc(NC(=O)CSc2nc3ccccc3c(=O)n2-c2ccc(C)cc2)cc1,17.1
10,CC(=O)c1ccc(NC(=O)CSc2nc3ccccc3c(=O)n2-c2ccc(C)cc2)cc1,8.27
11,C/C(=N\NC(=O)c1cc([N+](=O)[O-])ccc1Cl)c1ccc(NC(=O)CSc2nc3ccccc3c(=O)n2-c2ccc(C)cc2)cc1,1.68
12,Cc1ccc(-n2c(SCC(=O)Nc3ccc(C(=O)NNc4ccccc4)cc3)nc3ccccc3c2=O)cc1,9.4
13,Cc1ccc(-n2c(SCC(=O)Nc3ccc(C(=O)NNC(=O)c4ccccc4O)cc3)nc3ccccc3c2=O)cc1,10.8
14,CC(=O)NS(=O)(=O)c1ccc(NC(=O)CSc2nc3ccccc3c(=O)n2-c2ccc(C)cc2)cc1,6.14
15,C/C(=N\NC(=O)c1ccccc1O)c1ccc(NC(=O)CSc2nc3ccccc3c(=O)n2-c2ccc(C)cc2)cc1,12.4
16,C/C(=N\NC(=O)c1ccc(Cl)cc1)c1ccc(NC(=O)CSc2nc3ccccc3c(=O)n2-c2ccc(C)cc2)cc1,37.1
17,Cc1ccc(-n2c(SCC(=O)Nc3ccc(C(=O)NCc4ccccc4)cc3)nc3ccccc3c2=O)cc1,13.4
18,Cc1ccc(-n2c(SCC(=O)Nc3ccc(C(=O)Nc4ccccc4)cc3)nc3ccccc3c2=O)cc1,16.6
19,COc1cccc2c1C(=O)c1c(O)c3c(c(O)c1C2=O)C[C@@](O)(C(=O)CO)C[C@@H]3O[C@H]1C[C@H](N)[C@H](O)[C@H](C)O1 [DOXORUBICIN],9.63
20,C/C(=N\NC(=O)c1ccccc1)c1ccc(NC(=O)CSc2nc3ccccc3c(=O)n2-c2ccc(C)cc2)cc1,29
21,C/C(=N\NC(N)=S)c1ccc(NC(=O)CSc2nc3ccccc3c(=O)n2-c2ccc(C)cc2)cc1,8.32

# Tested on: HepG2
# Assay: Potency index, ratio of IC50 of doxorubicin to IC50 of compound for antiproliferative activity against human HepG2 cells assessed as reduction in cell viability incubated for 24 hrs by MTT assay
# Assay type: functional
# Details: not given
row,Structure (SMILES),Ratio IC50
1,C/C(=N\NC(=O)c1cc([N+](=O)[O-])ccc1Cl)c1ccc(NC(=O)CSc2nc3ccccc3c(=O)n2-c2ccc(C)cc2)cc1,4.39

# Biological target: Vascular endothelial growth factor receptor 2 (Homo sapiens, UniProt P35968)
# Details: not given
# Chain of Vascular endothelial growth factor receptor 2 (P35968 whole entry): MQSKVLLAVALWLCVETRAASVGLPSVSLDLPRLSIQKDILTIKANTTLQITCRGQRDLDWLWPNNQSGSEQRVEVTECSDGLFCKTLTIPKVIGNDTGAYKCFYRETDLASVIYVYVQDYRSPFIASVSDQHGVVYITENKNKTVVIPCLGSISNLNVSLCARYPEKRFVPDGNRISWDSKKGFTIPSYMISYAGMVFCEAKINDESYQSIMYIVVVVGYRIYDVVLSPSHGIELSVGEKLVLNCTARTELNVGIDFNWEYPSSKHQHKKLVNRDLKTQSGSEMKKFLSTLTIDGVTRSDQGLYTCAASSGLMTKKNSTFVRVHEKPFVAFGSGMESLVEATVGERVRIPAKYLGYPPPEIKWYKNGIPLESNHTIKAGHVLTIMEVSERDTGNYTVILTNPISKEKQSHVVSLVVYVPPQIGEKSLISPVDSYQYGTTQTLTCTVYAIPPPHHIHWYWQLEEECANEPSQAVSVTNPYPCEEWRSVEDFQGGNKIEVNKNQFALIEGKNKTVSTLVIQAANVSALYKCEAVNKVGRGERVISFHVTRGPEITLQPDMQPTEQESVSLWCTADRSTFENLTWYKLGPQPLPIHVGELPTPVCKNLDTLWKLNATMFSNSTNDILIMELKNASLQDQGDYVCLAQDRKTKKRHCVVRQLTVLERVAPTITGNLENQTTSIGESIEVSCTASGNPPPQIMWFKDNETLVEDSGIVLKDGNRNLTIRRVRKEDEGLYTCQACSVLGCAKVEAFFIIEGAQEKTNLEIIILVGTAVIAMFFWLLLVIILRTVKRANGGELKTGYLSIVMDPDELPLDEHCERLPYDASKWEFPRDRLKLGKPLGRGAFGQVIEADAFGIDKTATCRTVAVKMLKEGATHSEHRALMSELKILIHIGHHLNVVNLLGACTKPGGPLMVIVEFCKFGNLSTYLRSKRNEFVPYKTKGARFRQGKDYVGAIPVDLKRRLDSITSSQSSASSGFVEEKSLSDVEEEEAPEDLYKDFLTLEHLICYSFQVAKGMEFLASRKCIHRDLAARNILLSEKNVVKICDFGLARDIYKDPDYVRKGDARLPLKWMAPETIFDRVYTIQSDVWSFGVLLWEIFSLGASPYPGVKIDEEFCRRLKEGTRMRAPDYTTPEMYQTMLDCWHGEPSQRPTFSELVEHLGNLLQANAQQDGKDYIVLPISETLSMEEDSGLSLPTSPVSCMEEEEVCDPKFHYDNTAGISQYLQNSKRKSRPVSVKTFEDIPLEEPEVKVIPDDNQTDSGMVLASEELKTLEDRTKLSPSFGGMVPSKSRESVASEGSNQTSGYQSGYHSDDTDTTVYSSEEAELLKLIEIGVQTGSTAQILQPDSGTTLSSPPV
row,Structure (SMILES),IC50 [µM]
1,Cc1ccc(-n2c(SCC(=O)Nc3ccc(S(=O)(=O)Nc4nc(C)cc(C)n4)cc3)nc3ccccc3c2=O)cc1,0.707
2,Cc1ccc(-n2c(SCC(=O)Nc3ccc(C(=O)Nc4ccc(Cl)cc4)cc3)nc3ccccc3c2=O)cc1,0.685
3,CC(=O)c1ccc(NC(=O)CSc2nc3ccccc3c(=O)n2-c2ccc(C)cc2)cc1,1.78
4,C/C(=N\NC(=O)c1cc([N+](=O)[O-])ccc1Cl)c1ccc(NC(=O)CSc2nc3ccccc3c(=O)n2-c2ccc(C)cc2)cc1,0.452
5,Cc1ccc(-n2c(SCC(=O)Nc3ccc(C(=O)NNc4ccccc4)cc3)nc3ccccc3c2=O)cc1,1.21
6,Cc1ccc(-n2c(SCC(=O)Nc3ccc(C(=O)NNC(=O)c4ccccc4O)cc3)nc3ccccc3c2=O)cc1,1.07
7,CC(=O)NS(=O)(=O)c1ccc(NC(=O)CSc2nc3ccccc3c(=O)n2-c2ccc(C)cc2)cc1,0.721
8,C/C(=N\NC(=O)c1ccccc1O)c1ccc(NC(=O)CSc2nc3ccccc3c(=O)n2-c2ccc(C)cc2)cc1,1.06
9,Cc1ccc(-n2c(SCC(=O)Nc3ccc(C(=O)NCc4ccccc4)cc3)nc3ccccc3c2=O)cc1,1.4
10,Cc1ccc(-n2c(SCC(=O)Nc3ccc(C(=O)Nc4ccccc4)cc3)nc3ccccc3c2=O)cc1,1.37
11,C/C(=N\NC(N)=S)c1ccc(NC(=O)CSc2nc3ccccc3c(=O)n2-c2ccc(C)cc2)cc1,1
